Screening results (PubChem)
LANA-H2B inh – blocks KSHV LANA binding to histone H2A/H2B | Q9QR71 | cell-free LANA-H2A/H2B peptide, fluorescence polarization | inhibition, % (test concentration not listed) | 0.6% of 320,000 active | AID 2629; in the data active means inhibition mostly above about 10%, no sharp cut-off; inactive means mostly below about 6.7%
CAL PDZ FP-1 – blocks peptide binding to the human CAL PDZ domain; Q9HD26; purified CAL PDZ, TMR-peptide fluorescence polarization, 1 h; inhibition, % at 24.9 µM; 0.92% of 300,000 active; AID 602252;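 active means mean inhibition of at least 30% with at least half of replicates also reaching 30%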;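 further: 0% = DMSO neutral control and 100% = excess unlabeled competitor peptide PRC23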
Keap1 Nrf2 FP – disrupts human Keap1 binding to Nrf2 peptide. Q14145. inhibition, % at 9.4 µM. AID 504523. 0.15% of 340,000 active. Keap1 Kelch-Nrf2 peptide fluorescence polarization, 1536-well; in the data active means inhibition above about 12%;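 further: human Keap1 Kelch domain with fluorescein labeled Nrf2 9mer peptide probe; 0% = neutral control wells and 100% = peptide positive control; higher means more block of Keap1 binding to Nrf2 peptide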
CaV13 FRET inh – Primary screen for inhibitors of IQ motif and Ca2+-dependent inactivation inhibitor domain binding in CACNA1D, Förster resonance energy transfer in living cells, …; HEK cells, CFP/YFP FRET ICDI-IQ, plate reader, 10 min; percent FRET-ratio fall versus neutral wells; inhibition, % at 12.3 µM; 0.098% of 340,000 active;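 active means mean replicate inhibition of at least 30% and at least 1% of replicates passing that level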;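 further: 0% = median of the neutral control wells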
LANA DNA inh – blocks KSHV LANA C-terminal domain binding to DNA | inhibition, % at 9 µM | MBP-C-LANA/FAM-LBS DNA binding, fluorescence polarization | 0.078% of 340,000 active | AID 504423;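 active means highest replicate inhibition at or above 60% at 9 µM, even if other replicates fall short; inactive means all replicates below 60% inhibition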;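 further: 0% = neutral control wells and 100% = 4 µM acridine orange control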
CAL PDZ FP-2 – inhibitors of human CAL PDZ peptide binding; inhibition, % at 20 µM; purified CAL PDZ, TMR-peptide fluorescence polarization, 1 h; 0.02% of 330,000 active; Q9HD26; AID 504414;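 active means highest replicate inhibition of at least 40%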;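 further: plate controls were DMSO neutral control wells for no effect and unlabeled competitor peptide control wells for full effect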
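material = purified tagged CAL PDZ domain construct (CerCALP) | compound dosing = 20 µM, one dose | times = 1 h at RT | measured by = fluorescence polarization from S- and P-plane intensities, G-factor corrected | read-out = inhibition from polarization loss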
Numbers without * were called inactive; ! = not active in a repeat. A selection: hits, their analogues and other compounds. The true share with any hit is near 1.5%.

For CN(C(=O)[C@H]1O[C@@H](n2cnc(C(N)=O)n2)[C@H](O)[C@@H]1O)c1ccccc1 the results were CaV13 FRET inh -3.
`CC(C)(C)NC(=O)CCSc1nnc(-c2ccco2)o1` gave LANA-H2B inh 1, CAL PDZ FP-1 111*, Keap1 Nrf2 FP -1, CaV13 FRET inh -2, LANA DNA inh -2 and CAL PDZ FP-2 16.
Screening CC(=O)Nc1ccc(S(=O)(=O)NC(CC(=O)NCCC2=CCCCC2)C(C)C)cc1 (centres undefined) returned LANA-H2B inh 1, CAL PDZ FP-1 45*, Keap1 Nrf2 FP 2, CaV13 FRET inh -1, LANA DNA inh 3 and CAL PDZ FP-2 0.
For COc1ccc2nc(NC(=O)Cn3cnc4ccccc4c3=O)sc2c1 the results were LANA-H2B inh 177*, CAL PDZ FP-1 -2, Keap1 Nrf2 FP 3, CaV13 FRET inh -13, LANA DNA inh 1 and CAL PDZ FP-2 1.
For CCC(C)NCCOc1ccc(C(C)(C)c2ccccc2)cc1 (centres undefined) the results were LANA-H2B inh 14*, CAL PDZ FP-1 -1, Keap1 Nrf2 FP 0, CaV13 FRET inh -4, LANA DNA inh -3 and CAL PDZ FP-2 0.
For CCN(CC)CCOC(=O)c1ccc(NC(=O)CSc2nnc(-c3cccs3)n2CC)cc1 the results were CAL PDZ FP-1 61*, Keap1 Nrf2 FP -4, CaV13 FRET inh -5, LANA DNA inh 0 and CAL PDZ FP-2 -1.
For O=C(COC(=O)CCSc1ccccc1)Nc1ccc(F)cc1Cl the results were LANA-H2B inh 6, CAL PDZ FP-1 -4, Keap1 Nrf2 FP 4, CaV13 FRET inh -4, LANA DNA inh 0 and CAL PDZ FP-2 -2.
O=C(CN1C(=O)NC(CCc2ccccc2)C1=O)Nc1ccc(F)c(F)c1F (centres undefined) was read as LANA-H2B inh -8, CAL PDZ FP-1 -1, Keap1 Nrf2 FP -2, CaV13 FRET inh -3, LANA DNA inh 1 and CAL PDZ FP-2 1.
O=C(O)c1ccccc1-c1ccccc1C(=O)NCc1cccc(C(F)(F)F)c1 was read as LANA-H2B inh 18*, CAL PDZ FP-1 0, Keap1 Nrf2 FP 4, CaV13 FRET inh -10, LANA DNA inh 0 and CAL PDZ FP-2 -2.
Cc1ccccc1NC(=O)C1CCN(C2=NS(=O)(=O)c3ccccc32)CC1 was read as LANA-H2B inh 1, CAL PDZ FP-1 -5, Keap1 Nrf2 FP 1, CaV13 FRET inh -2, LANA DNA inh 61* and CAL PDZ FP-2 0.
`CC(=O)c1ccc(-c2ccc(C(=O)NCC(c3ccc(F)cc3)N3CCOCC3)o2)cc1` (centres undefined) gave LANA-H2B inh -1, CAL PDZ FP-1 142*, Keap1 Nrf2 FP -2, CaV13 FRET inh -15, LANA DNA inh 0 and CAL PDZ FP-2 -5.
COC(=O)/C=C1/S/C(=N/NC(=O)c2ccc(Cl)cc2Cl)NC1=O was read as LANA-H2B inh 0 and CaV13 FRET inh -3.
O=C(/C=C/c1ccccc1)NNC(=O)c1cccs1 was read as LANA-H2B inh -5, CAL PDZ FP-1 -2, Keap1 Nrf2 FP -2, CaV13 FRET inh 7, LANA DNA inh 0 and CAL PDZ FP-2 -2.
For Cc1ccc(S(=O)(=O)N[C@H](C(=O)OCC(=O)NC(=O)Nc2ccc3c(c2)OCCO3)C(C)C)cc1 the results were LANA-H2B inh -4, CAL PDZ FP-1 2, Keap1 Nrf2 FP 0, CaV13 FRET inh -5, LANA DNA inh 0 and CAL PDZ FP-2 0.
O=C1CC(SC(=S)C2CCCC2=O)C(=O)N1 (centres undefined) was read as CaV13 FRET inh -6.
Screening Cc1cc(OCC(=O)Nc2nnc(C3CC3)s2)ccc1C(C)C returned CAL PDZ FP-1 45*, Keap1 Nrf2 FP -1, CaV13 FRET inh -2, LANA DNA inh -4 and CAL PDZ FP-2 0.
`COc1ccc(C2C3=C(CC(C)(C)CC3=O)N(C)C3=C2C(=O)CC(C)(C)C3)cc1` gave LANA-H2B inh -1, CAL PDZ FP-1 -2, Keap1 Nrf2 FP -2, CaV13 FRET inh active, LANA DNA inh -1 and CAL PDZ FP-2 -1.
For CN(C)c1cccc(C(=O)NC2CCCc3ccccc32)c1 (centres undefined) the results were LANA-H2B inh 0, CAL PDZ FP-1 59*, Keap1 Nrf2 FP 2, CaV13 FRET inh -2, LANA DNA inh -1 and CAL PDZ FP-2 -1.
For COC(=O)c1ccccc1-c1ccc(/C=N/NC(=O)c2cc3ccccc3o2)o1 the results were LANA-H2B inh -4, CAL PDZ FP-1 -9, Keap1 Nrf2 FP -5, CaV13 FRET inh -8, LANA DNA inh 2 and CAL PDZ FP-2 -7.
O=C(NCc1nnnn1-c1ccc(Cl)cc1)C1CC(=O)N(c2ccc(F)cc2)C1 (centres undefined) was read as CaV13 FRET inh 36*.
For CC(NC(=O)CCC(=O)NCc1ccc(F)cc1)c1ccccc1 (centres undefined) the results were LANA-H2B inh 3, CAL PDZ FP-1 88*, Keap1 Nrf2 FP -4, CaV13 FRET inh -12, LANA DNA inh 2 and CAL PDZ FP-2 -1.
Screening O=C(O)CSc1nnc(-c2cccc(S(=O)(=O)N3CCCCC3)c2)o1 returned LANA-H2B inh -5, Keap1 Nrf2 FP -1, CaV13 FRET inh 5, LANA DNA inh 0 and CAL PDZ FP-2 0.
O=C(Nc1ccccc1C(=O)Nc1ccccc1)c1ccccc1F was read as LANA-H2B inh -3, CAL PDZ FP-1 -2, Keap1 Nrf2 FP 2, CaV13 FRET inh -4, LANA DNA inh 2 and CAL PDZ FP-2 -1.
Cc1c2cc(O)c(=O)cc-2oc2cc(O)c(O)cc12 was read as LANA-H2B inh 114*, Keap1 Nrf2 FP 121*, CaV13 FRET inh -9, LANA DNA inh 164* and CAL PDZ FP-2 10.
Screening Cc1c(O)cnc2nn(-c3ccccc3)c(=N)n12 returned CaV13 FRET inh -4.
For Nc1[nH]c(C(=O)c2ccc(Cl)cc2)c(-c2ccc(Br)cc2)c1C(=O)c1c[nH]c2ccc(F)cc12 the results were CaV13 FRET inh -6.
For COc1ccc(C2=CSC3=C(C(=O)c4cccc(S(=O)(=O)N(C)C)c4)CCN23)cc1 the results were LANA-H2B inh -8, CAL PDZ FP-1 96*, Keap1 Nrf2 FP 0, CaV13 FRET inh -5 and LANA DNA inh 0.
O=C(Nc1nc2ccccc2n1Cc1ccc(Cl)cc1)c1ccco1 was read as LANA-H2B inh 0, CAL PDZ FP-1 -1, Keap1 Nrf2 FP 2, CaV13 FRET inh -7, LANA DNA inh 2 and CAL PDZ FP-2 -2.
COc1ccc(OC)c(S(=O)(=O)NCC2CCN(C(=O)C(=O)c3cc4ccccc4o3)CC2)c1 was read as CaV13 FRET inh -11.
